Measured values as given in ChEMBL document CHEMBL2417547 (J Med Chem, 2013).

How the values were obtained:
[1] = molecular target: T1, Cytochrome P450 11B2, mitochondrial (Homo sapiens, UniProt P19099); test: Inhibition of human CYP11B2 expressed in hamster V79MZh cells using [1,2-3H]-11-deoxycorticosterone as substrate; type: cell-based
T1 sequence (P19099 whole entry): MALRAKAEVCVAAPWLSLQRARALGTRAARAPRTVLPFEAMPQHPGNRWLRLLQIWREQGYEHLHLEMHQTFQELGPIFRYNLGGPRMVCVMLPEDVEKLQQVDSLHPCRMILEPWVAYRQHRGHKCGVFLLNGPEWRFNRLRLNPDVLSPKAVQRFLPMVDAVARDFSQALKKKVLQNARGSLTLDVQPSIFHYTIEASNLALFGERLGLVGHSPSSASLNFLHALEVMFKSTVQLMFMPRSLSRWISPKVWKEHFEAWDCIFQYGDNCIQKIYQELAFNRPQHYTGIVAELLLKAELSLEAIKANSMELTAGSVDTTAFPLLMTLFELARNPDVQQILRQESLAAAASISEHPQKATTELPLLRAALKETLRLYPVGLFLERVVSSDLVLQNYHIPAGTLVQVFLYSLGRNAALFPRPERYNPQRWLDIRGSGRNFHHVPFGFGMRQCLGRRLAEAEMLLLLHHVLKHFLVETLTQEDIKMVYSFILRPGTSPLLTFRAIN
Method in brief: (§1)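 V79MZh hamster fibroblasts expressing human CYP11B1 or CYP11B2 were incubated with [1,2-3H]-11-deoxycorticosterone (100 nM) plus inhibitor at a range of concentrations. The selectivity factor is IC50(CYP11B2)/IC50(CYP11B1).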

[2] = molecular target: T2, Cytochrome P450 11B1, mitochondrial (Homo sapiens, UniProt P15538); test: Inhibition of human CYP11B1 expressed in hamster V79MZh cells using [1,2-3H]-11-deoxycorticosterone as substrate; type: cell-based; method in brief: as §1
T2 sequence (P15538 whole entry): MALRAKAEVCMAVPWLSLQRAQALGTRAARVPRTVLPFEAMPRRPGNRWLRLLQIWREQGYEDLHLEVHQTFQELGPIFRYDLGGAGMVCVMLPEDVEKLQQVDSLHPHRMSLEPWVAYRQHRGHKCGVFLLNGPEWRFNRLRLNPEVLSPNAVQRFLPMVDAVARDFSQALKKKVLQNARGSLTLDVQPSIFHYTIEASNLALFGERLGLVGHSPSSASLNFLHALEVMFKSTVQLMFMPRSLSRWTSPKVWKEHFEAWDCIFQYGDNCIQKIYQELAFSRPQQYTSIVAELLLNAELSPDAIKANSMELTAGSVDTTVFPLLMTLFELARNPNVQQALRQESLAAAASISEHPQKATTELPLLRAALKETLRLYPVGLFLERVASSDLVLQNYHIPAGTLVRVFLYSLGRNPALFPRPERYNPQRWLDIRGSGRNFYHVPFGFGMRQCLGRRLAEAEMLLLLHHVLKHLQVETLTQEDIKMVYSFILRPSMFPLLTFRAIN

Homo sapiens = organism: Homo sapiens; test: Selectivity factor, ratio of IC50 for human CYP11B2 to IC50 for human CYP11B1
Method in brief: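 V79MZh hamster fibroblasts expressing human CYP11B1 or CYP11B2 were incubated with [1,2-3H]-11-deoxycorticosterone (100 nM) plus inhibitor at a range of concentrations. […] The selectivity factor is IC50(CYP11B2)/IC50(CYP11B1).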

CYP17 = molecular target: T3, CYP17 (Homo sapiens, UniProt P05093); test: Inhibition of human CYP17 expressed in Escherichia coli co-expressing rat NADPH-P450 reductase using progesterone as substrate at 2 uM relative to control; conditions: probe progesterone
T3 sequence (P05093 whole entry): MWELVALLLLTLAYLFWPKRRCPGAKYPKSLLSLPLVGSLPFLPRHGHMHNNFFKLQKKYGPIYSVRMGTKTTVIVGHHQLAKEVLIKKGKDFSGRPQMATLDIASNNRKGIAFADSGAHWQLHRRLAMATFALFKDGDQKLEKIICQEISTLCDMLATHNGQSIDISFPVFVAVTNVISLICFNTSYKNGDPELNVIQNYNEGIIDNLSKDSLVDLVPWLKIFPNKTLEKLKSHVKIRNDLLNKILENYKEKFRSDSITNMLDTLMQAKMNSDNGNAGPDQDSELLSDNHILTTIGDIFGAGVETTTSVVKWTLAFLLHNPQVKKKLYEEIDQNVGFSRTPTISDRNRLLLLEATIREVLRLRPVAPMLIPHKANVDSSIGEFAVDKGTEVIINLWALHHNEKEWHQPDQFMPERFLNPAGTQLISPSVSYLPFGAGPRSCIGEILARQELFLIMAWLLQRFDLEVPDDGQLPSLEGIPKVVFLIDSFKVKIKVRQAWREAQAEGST
Method in brief: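 Human CYP17 expressed in E. coli, co-expressing rat NADPH-P450 reductase. Progesterone substrate at 25 μM with NADPH cofactor. Test compound at 2 μM. Percent inhibition is the mean of at least three experiments (deviations <25%); values ≤5% are treated as not significant.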

[3] = Cytotoxicity against HEK293 cells after 24 hrs; type: cell-based; conditions: human, read-out: LC50
Method in brief: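 HEK 293 cells seeded at 2 × 10⁵ cells per well; compounds added 24 h after seeding at 1% final DMSO. Living cell mass determined after 24 h incubation; LC₅₀ calculated. Doxorubicin positive control, rifampicin negative control. Mean of more than three repeats.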

CYP19 (aromatase) = molecular target: T4, CYP19 (aromatase) (Homo sapiens, UniProt P11511); test: Inhibition of microsomal CYP19 in human placenta using [1beta-3H]-androstenedione as substrate at 2 uM by 3H2O method relative to control; conditions: placental microsomes, probe [1beta-3H]-androstenedione
T4 sequence (P11511 whole entry): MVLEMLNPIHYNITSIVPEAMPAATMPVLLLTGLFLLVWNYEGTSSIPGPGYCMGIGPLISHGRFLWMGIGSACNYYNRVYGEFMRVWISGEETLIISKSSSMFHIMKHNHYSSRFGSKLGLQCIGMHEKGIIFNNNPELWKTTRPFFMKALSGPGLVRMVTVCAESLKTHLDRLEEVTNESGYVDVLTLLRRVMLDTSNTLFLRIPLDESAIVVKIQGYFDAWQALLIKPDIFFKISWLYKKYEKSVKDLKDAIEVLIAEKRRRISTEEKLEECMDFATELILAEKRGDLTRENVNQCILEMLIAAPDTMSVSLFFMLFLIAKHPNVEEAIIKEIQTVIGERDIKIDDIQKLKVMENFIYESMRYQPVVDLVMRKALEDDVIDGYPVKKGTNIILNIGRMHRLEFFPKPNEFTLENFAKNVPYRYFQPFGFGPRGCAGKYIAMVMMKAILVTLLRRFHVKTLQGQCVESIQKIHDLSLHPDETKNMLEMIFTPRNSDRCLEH
Method in brief: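 Human placental microsomes as the CYP19 source, with [1β-3H]androstenedione at 500 nM. Activity read by 3H2O release. Compound at 2 μM. Percent inhibition is the mean of at least three experiments (deviations <25%); values ≤5% are not significant.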

IC50 [1]	IC50 [2]	Ratio IC50 (Homo sapiens)	inhibition at 2 µM (CYP17)	inhibition at 2 µM (CYP19 (aromatase))	SMILES	CC50 at 24 h [3]
> 5000 nM	> 5000 nM	–	–	–	c1ccc(-c2ccc(Nc3cccnc3)cn2)cc1	–
19 nM	8 nM	2.4	–	–	Cc1ccncc1Cc1ccc(-c2ccccc2)nc1	–
1420 nM	107 nM	13.3	–	–	c1ccc(-c2ccc(Cn3ccnc3)cn2)cc1	–
28 nM	–	2.4	–	–	CC(C)C(c1ccc(-c2ccccc2)nc1)n1ccnc1 (configuration not stated)	–
1880 nM	1020 nM	1.9	–	–	c1ccc(-c2ccc(Oc3cccnc3)cn2)cc1	–
220 nM	151 nM	1.5	–	–	c1ccc2c(-c3ccc(C(C4CC4)n4ccnc4)cn3)cccc2c1 (configuration not stated)	–
92 nM	28 nM	3.4	–	–	CCC(c1ccc(-c2ccccc2)nc1)n1ccnc1 (configuration not stated)	–
110 nM	124 nM	0.9	–	–	c1ccc(-c2ccc(C(c3ccccc3)n3ccnc3)cn2)cc1 (configuration not stated)	–
23 nM	6 nM	4.2	–	–	c1ccc(-c2ccc(Cc3cncc4ccccc34)cn2)cc1	–
0.5 nM	1.3 nM	0.4	–	–	c1ccc(-c2cncc(Cc3ccc(-c4ccccc4)nc3)c2)cc1	–
302 nM	87 nM	3.5	–	–	c1ccc(-c2ncc(Cn3ccnc3)c3ccccc23)cc1	–
25 nM	21 nM	1.2	–	–	c1ccc(-c2ccc(C(C3CC3)n3ccnc3)cn2)cc1 (configuration not stated)	–
322 nM	32 nM	10.1	4%	0%	c1ccc(-c2ccc(Cc3cccnc3)cn2)cc1	–
74 nM	69 nM	1.1	–	–	c1ccc(-c2ccc(C(c3ccco3)n3ccnc3)cn2)cc1 (configuration not stated)	–
200 nM	33 nM	6.1	13%	1%	CC(c1ccc(-c2ccccc2)nc1)n1ccnc1 (configuration not stated)	–
273 nM	60 nM	4.6	–	–	CC(c1ccc(-c2cccc3ccccc23)nc1)n1ccnc1 (configuration not stated)	–
621 nM	98 nM	6.4	–	–	c1ccc(-c2ccc(Cc3ccncc3)cn2)cc1	–

Further lines, the compound ahead of its results:

SMILES	IC50 [1]	IC50 [2]	Ratio IC50 (Homo sapiens)	inhibition at 2 µM (CYP17)	inhibition at 2 µM (CYP19 (aromatase))	CC50 at 24 h [3]
c1ccc(-c2ncc(Cn3ccnc3)cn2)cc1	> 5000 nM	1120 nM	> 5	–	–	–
Fc1cncc(Cc2ccc(-c3ccccc3)nc2)c1	419 nM	125 nM	3.4	–	–	–
c1cn(C(c2ccc(-c3ccsc3)nc2)C2CC2)cn1 (configuration not stated)	31 nM	11 nM	2.8	–	–	–
COc1cncc(Cc2ccc(-c3ccccc3)nc2)c1	25 nM	5 nM	5.1	–	–	–
CC(c1ccc(-c2ccsc2)nc1)n1ccnc1 (configuration not stated)	151 nM	21 nM	9.1	–	–	–
c1ccc(-c2ccc(Cn3ccnc3)nn2)cc1	4540 nM	1710 nM	2.7	–	–	–
NC(=O)c1cncc(Cc2ccc(-c3ccccc3)nc2)c1	2920 nM	427 nM	6.9	–	–	–
c1ccc(-c2cnc(Cn3ccnc3)cn2)cc1	1020 nM	610 nM	1.7	–	–	–
c1cn(Cc2ccc(-c3ccsc3)nc2)cn1	1020 nM	181 nM	5.6	–	–	–
CC(C)(C(=O)c1cccnc1)c1cccnc1 [METYRAPONE]	–	–	–	3%	–	–
CO[C@H]1/C=C/O[C@@]2(C)Oc3c(C)c(O)c4c(O)c(c(/C=N/N5CCN(C)CC5)c(O)c4c3C2=O)NC(=O)/C(C)=C\C=C\[C@H](C)[C@H](O)[C@@H](C)[C@@H](O)[C@@H](C)[C@H](OC(C)=O)[C@@H]1C [RIFAMPIN]	–	–	–	–	–	> 100000 nM
Oc1cncc(Cc2ccc(-c3ccccc3)nc2)c1	836 nM	51 nM	16.4	–	–	–
c1ccc(-c2ccc(Cc3cncnc3)cn2)cc1	3110 nM	240 nM	12.9	–	–	–
COc1cccc2c1C(=O)c1c(O)c3c(c(O)c1C2=O)C[C@@](O)(C(=O)CO)C[C@@H]3O[C@H]1C[C@H](N)[C@H](O)[C@H](C)O1 [DOXORUBICIN]	–	–	–	–	–	4300 nM
c1ccc2c(-c3ccc(Cn4ccnc4)cn3)cccc2c1	656 nM	68 nM	9.7	–	–	–
